Data reported in ChEMBL document CHEMBL3244241, “Synthesis of cephalotaxine esters and correlation of their structures with antitumor activity” (J Med Chem, 1977).

Legend:
Mus musculus [1] = test: Toxicity in DBA/2 mouse allografted with mouse P388 cells up to 320 mg/kg/day, ip for 9 days; assay type: organism-based; design: route intraperitoneal; conditions: in vivo, 216 h
How it was run: (§1)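 DBA/2 mice bearing P388 lymphocytic leukemia received one intraperitoneal injection per day for 9 days, given in the vehicle named for each test (water/alcohol-based, saline or saline + Tween 80). Toxicity was noted during dosing alongside survival scoring (T/C, treated versus control mean survival time).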

Mus musculus [2] = test: Toxicity in DBA/2 mouse allografted with mouse P388 cells assessed as change in body weight at 160 mg/kg/day, ip for 9 days compound administered through saline vehicle; assay type: organism-based; design: route intraperitoneal; conditions: in vivo, 216 h; how it was run: as §1
P388 [3] = test: Antitumor activity against mouse P388 cells allografted in DBA/2 mouse assessed as host survival at 320 mg/kg/day, ip for 9 days compound administered through saline vehicle relative to control; assay type: functional; conditions: route intraperitoneal
How it was run: (§2)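 P388 lymphocytic leukemia in DBA/2 mice. Dosing was one intraperitoneal injection per day for 9 days in the vehicle stated. […] Duplicate tests were run for some doses.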

Mus musculus [4] = test: Toxicity in DBA/2 mouse allografted with mouse P388 cells assessed as change in body weight at 320 mg/kg/day, ip for 9 days compound administered through saline vehicle; assay type: organism-based; design: route intraperitoneal; conditions: in vivo, 216 h; how it was run: as §1
P388 [5] = test: Antitumor activity against mouse P388 cells allografted in DBA/2 mouse assessed as host survival at 80 mg/kg/day, ip for 9 days compound administered through saline vehicle relative to control; assay type: functional; conditions: route intraperitoneal; how it was run: as §2
Mus musculus [6] = test: Toxicity in DBA/2 mouse allografted with mouse P388 cells assessed as change in body weight at 80 mg/kg/day, ip for 9 days compound administered through saline vehicle; assay type: organism-based; design: route intraperitoneal; conditions: in vivo, 216 h; how it was run: as §1
P388 [7] = test: Antitumor activity against mouse P388 cells allografted in DBA/2 mouse assessed as host survival at 160 mg/kg/day, ip for 9 days compound administered through saline vehicle relative to control; assay type: functional; conditions: route intraperitoneal; how it was run: as §2

SMILES: COC1=C[C@]23CCCN2CCc2cc4c(cc2[C@@H]3[C@@H]1OC(=O)[C@@H](OC(=O)OCC(Cl)(Cl)Cl)c1ccccc1)OCO4
- Activity (Mus musculus [1]): Toxic
- Activity (Mus musculus [2]): 1.2 g
- T/C (P388 [3]): 136%
- Activity (Mus musculus [4]): -2.3 g
- T/C (P388 [5]): 138%
- Activity (Mus musculus [6]): -1 g
- T/C (P388 [7]): 154%
